Bioassay records (PubChem BioAssay)
Hck-Nef inh = inhibitors of human Hck kinase activated by Nef | P08631 | Recombinant Hck-YEEI plus Nef, Z-Lyte FRET kinase assay | inhibition, % at 20 µM | 0.68% of 220,000 active;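 active = Hck-Nef kinase inhibition above about 50%, limit read from the data; inactive = inhibition below that limit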
Target sequence (P08631 whole entry, looked up): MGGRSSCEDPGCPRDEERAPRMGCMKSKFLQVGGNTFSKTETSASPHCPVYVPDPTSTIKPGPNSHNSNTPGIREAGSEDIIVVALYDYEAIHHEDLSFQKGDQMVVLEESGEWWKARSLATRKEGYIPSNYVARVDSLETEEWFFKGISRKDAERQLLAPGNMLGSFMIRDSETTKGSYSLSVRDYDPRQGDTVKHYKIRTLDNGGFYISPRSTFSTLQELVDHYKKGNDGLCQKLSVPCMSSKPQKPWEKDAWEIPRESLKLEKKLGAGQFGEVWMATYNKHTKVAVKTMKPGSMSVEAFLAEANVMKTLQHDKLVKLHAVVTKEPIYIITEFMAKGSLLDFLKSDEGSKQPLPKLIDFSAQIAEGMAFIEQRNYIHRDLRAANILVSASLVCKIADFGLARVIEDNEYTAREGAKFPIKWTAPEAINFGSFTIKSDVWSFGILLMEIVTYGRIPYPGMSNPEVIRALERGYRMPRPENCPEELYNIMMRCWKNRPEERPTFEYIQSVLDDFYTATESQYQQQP
PfM18AAP inh = PfM18AAP enzyme inhibition. recombinant PfM18AAP, H-Glu-NHMec fluorogenic cleavage. 1.2% of 290,000 active. inhibition, % at 7.35 µM;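 active = inhibition above the campaign mean inhibition over all tested compounds plus 3 SD, cut at about 28% in these data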
Runt-SMMHC FRET = inhibitors of human RUNX1 Runt domain binding to CBFb-SMMHC | AID 1434 | 0.74% of 220,000 active | Q01196+Q13951 | Cerulean-Runt/Venus-CBFb-SMMHC FRET ratio 530/480, 1 h | inhibition, % at 20 µM;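 active = mean inhibition across duplicate retests at 20 µM reaching about 50%, limit read from the data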;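 also: inhibitors lower the FRET ratio by blocking Runt binding to CBFb-SMMHC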
RBBP9 inhibitor = blocks human serine hydrolase RBBP9; 0.2% of 220,000 active; O75884; recombinant RBBP9, FP-Rh probe fluorescence polarization; inhibition, % at 7.94 µM;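 active = inhibition above the campaign mean of all tested compounds plus 3 SD, cut at about 14% in these data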
Target sequence (O75884 whole entry, looked up): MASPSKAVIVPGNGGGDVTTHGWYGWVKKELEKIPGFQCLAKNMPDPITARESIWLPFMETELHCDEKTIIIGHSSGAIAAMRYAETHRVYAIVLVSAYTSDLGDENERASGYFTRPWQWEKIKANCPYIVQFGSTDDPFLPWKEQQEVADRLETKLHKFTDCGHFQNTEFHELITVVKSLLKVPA
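Test system – recombinant human RBBP9 · Input – RBBP9 2.5 µM in dispensing solution, pre-mixing · Medium – Tris buffer pH 8.0, NaCl, Pluronic · Schedule – preincubation 30 min plus labeling 45 min at 25 °C · Measured by – fluorescence polarization · Measure – % inhibition · Controls – DMSO and no-protein wells · Replicates – one well per compound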
Runt-CBFb FRET = blocks binding of human RUNX1 Runt domain to CBFb. AID 1496. inhibition, % at 20 µM. 0.46% of 220,000 active. Cerulean-Runt/Venus-CBFb FRET ratio 530/480, 1 h. Q01196+Q13951;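 active = inhibition over about 50% at 20 µM in the single-dose screen, limit read from the data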
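System: Cerulean-labeled Runt domain protein | Quantity: 100 nM of each labeled protein | Schedule: 1 h compound exposure, room temperature | Detection: Fluorescence energy transfer, 422 nm excitation, 530/480 nm emission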
RanGTP-Impb inh = disruptors of Ran-importin-beta complex formation – biochemical, FRET, CFP-Ran, YFP-importin-beta, homogeneous, primary screen. cell-free CFP-Ran/YFP-importin-beta FRET ratio. inhibition, % (concentration not given with the values). 1.1% of 300,000 active. AID 2216;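 active = more than half of the replicate wells show a fall in the fluorescence ratio signal beyond about 16%, limit read from the data, passing the limit was not always enough; inconclusive = exactly half of the replicate wells pass the set limit; inactive = fewer than half of replicates pass the limit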
Hits are given with their value; . = inactive; ? = inconclusive; / = no result shown. Shown are actives, neighbours in structure and some others; about 2.9% of the full set was active somewhere.

SMILES | Hck-Nef inh | PfM18AAP inh | Runt-SMMHC FRET | RBBP9 inhibitor | Runt-CBFb FRET | RanGTP-Impb inh
Cc1cc(C)nc(NC(=O)c2ccc([N+](=O)[O-])c(C)c2)n1 | / | . | / | / | / | .
COc1ccccc1C(=O)NC(=S)NNC(=O)c1sc2ccccc2c1Cl | . | . | . | . | . | 49
CCCCn1c(N)c(N(CCOC)C(=O)CN(C)S(=O)(=O)c2ccc(C)cc2)c(=O)[nH]c1=O | / | / | / | / | / | .
O=C(NCCc1ccccc1)c1nccc2ccccc12 | / | / | / | / | / | .
COc1ccc(CNC(=O)C(C)Sc2nc3ccccc3c(=O)n2CCCN2CCOCC2)cc1 (stereo unspecified) | . | . | . | . | . | .
Cc1cccn2c(=O)c(/C=C3\SC(=S)NC3=O)c(NCCCN3CCOCC3)nc12 | . | . | . | . | . | 35.4
COCCNC(=O)C(=O)NNC(=O)c1ccccc1OC | . | . | . | . | . | .
O=C(/C=C/c1ccccc1)c1ccccn1 | . | . | . | . | . | 23
COC(=O)c1ccc(-n2cc(-c3ccc(OC)cc3)[nH]c2=S)cc1 | . | 28 | . | . | . | /
C=CCn1c(=O)c(C#N)cc2c(=O)n3ccccc3nc21 | 155 | . | 79 | . | . | 75
O=C(Nc1nc2ccccc2s1)C1CCN(S(=O)(=O)c2cc([N+](=O)[O-])ccc2Cl)CC1 | . | 28.5 | . | . | . | .
O=C(CN1C(=O)COc2ccccc21)N1CCCC1 | / | . | / | / | / | .
O=C(O)c1ccc2oc(=O)c(S(=O)(=O)c3ccc(F)cc3)cc2c1 | / | . | / | / | / | .
CC(=O)[C@@H]1[C@@H](C(=O)c2ccccc2)[C@]2(C(=O)Nc3ccccc32)[C@H]2C=Cc3cc(F)ccc3N12 | . | . | . | . | . | .
CC1C/C(=C/c2ccco2)C(=O)/C(=C/c2ccco2)C1 (stereo unspecified) | 66.6 | . | . | . | . | .
Oc1c(Cl)cc(Cl)cc1/C=N/Nc1ncc(Br)cn1 | . | . | . | . | . | .
O=C(O)C(=O)/C(=C\c1cccc(Cl)c1)c1ccc2ccccc2n1 | . | . | . | . | . | .
CN(/N=C/c1cc(Cl)cc(Cl)c1O)C(=S)NC(C)(C)C | . | . | 90 | . | . | .
COc1ccc(CCNC(=O)C2CCCN(S(C)(=O)=O)C2)cc1 (stereo unspecified) | / | . | / | / | / | .
CC(=O)Nc1nc2c(F)cccc2s1 | . | . | / | . | / | .
Cn1c(-c2ccco2)n[nH]c1=S | . | . | . | . | . | .
CCOc1cc(/C=C(\C#N)C(=O)Nc2ccccc2[N+](=O)[O-])ccc1OCc1cccc2ccccc12 | 55 | . | . | . | . | /
Cc1ccccc1NC(=O)CN1C(=O)CSc2ccc(S(=O)(=O)N3CCCCC3)cc21 | / | . | / | / | / | .
CCn1c(=O)n(CC)c2cc(N3CCCC3)c(NC(=O)c3cc(Br)ccc3OC)cc21 | / | 30 | / | / | / | .
Cc1cc2c(n1-c1ccc(C(=O)O)cc1)CCCCC2 | / | . | / | / | / | .
SMILES | Hck-Nef inh | PfM18AAP inh | Runt-SMMHC FRET | RBBP9 inhibitor | Runt-CBFb FRET | RanGTP-Impb inh
CCOC(=O)C1CCN(C(=O)c2cc(COc3ccc(F)cc3F)on2)CC1 | / | . | / | / | / | .
CCCCCOC(=O)CSc1nnc(-c2cc(OC)c(OC)c(OC)c2)o1 | . | . | . | . | . | .
COc1ccc(-n2cc(-c3ccc(Cl)cc3)[nH]c2=S)cc1 | . | . | . | . | . | .
CN(C)c1ccc(-c2ccc3c(=O)c4ccccc4n(C)c3c2)cn1 | / | . | / | / | / | 18.8
COCCN(Cc1nc(-c2ccc(-c3ccccc3)cc2)oc1C)C(C)C | / | . | / | / | / | .
Cc1ccc(CN/C=C/C(=O)c2ccc(Br)cc2)cc1 | . | . | . | . | . | .
CN(c1ccccc1)S(=O)(=O)c1cccc(C(=O)NCCc2ccc(O)c(O)c2)c1 | . | 40.5 | . | . | . | .
C=CCn1cc(-c2ccccc2)cc(C#N)c1=O | . | . | . | . | . | .
CC1=C(C(=O)OCC2CCCO2)C(c2ccc(C)cc2)C2=C(CC(C)(C)CC2=O)N1 (stereo unspecified) | . | . | 56 | . | . | .
OCCC1CN(Cc2ccccc2OC2CCCC2)CCN1Cc1ccsc1 (stereo unspecified) | . | . | . | . | . | .
COc1cc(/C=N/NC(=O)c2cc3c(ccc4ccccc43)o2)cc(OC)c1O | / | 32 | / | / | / | .
O=C(OCC(=O)C12CC3CC(CC(C3)C1)C2)c1cnccn1 | / | . | / | / | / | .
O=C(Nc1cccc(Cl)c1)c1cc2c(=O)n3ccccc3nc2s1 | / | . | / | / | / | 91
CCCCCCc1cc2cc(C(=O)Nc3ccccc3OC)c(=O)oc2cc1O | . | . | 63 | . | 133 | 93
O=C(O)c1ccccc1-c1nc(-c2ccccc2)c(-c2ccccc2)[nH]1 | . | . | . | . | . | .
Cc1ccc2[nH]c3c(c2c1)CCNC3=O | . | . | . | . | . | .
O=C(CSc1nc2nc(-c3cccs3)cc(C(F)(F)F)c2c(=O)[nH]1)NCc1ccco1 | . | 28 | . | . | . | ?
CCCCCCc1cc2cc(-c3nnc(-c4ccccc4O)o3)c(=O)oc2cc1O | . | . | . | . | . | 159
CCOC(=O)C1C(C)=CC(=O)CC1c1ccco1 (stereo unspecified) | . | . | . | . | . | .
CC(C)(C)C(=O)Nc1nc2c(s1)CN(Cc1ccccc1)CC2 | . | . | 92 | . | 77 | 99
Cc1cccn2c(=O)c(/C=C(\C#N)C(=O)NC3CCS(=O)(=O)C3)c(N3CCC(C)CC3)nc12 (stereo unspecified) | . | . | 63 | . | . | 84
Cc1ccc(N2C(=O)N3[C@H](c4ccc(F)cc4)[C@@H]4C(=O)N(C5CCCCC5)C(=O)[C@@H]4[C@]3(C)C2=O)cc1 | / | . | / | / | / | ?
CCCCn1c(N)c(N(CCOC)C(=O)C2CCN(c3ncnc4sc(C)c(C)c34)CC2)c(=O)[nH]c1=O | / | / | / | / | / | .
CCNC(=O)CSc1nc2ccccc2c(=O)n1CCCOC(C)C | . | . | . | . | . | .
Cc1ccc(/C=C(\C#N)C(=O)NC(C)C)o1 | . | . | . | . | . | .
SMILES | Hck-Nef inh | PfM18AAP inh | Runt-SMMHC FRET | RBBP9 inhibitor | Runt-CBFb FRET | RanGTP-Impb inh
COc1cccc(CNc2cccc3cccnc23)c1O | . | 31 | . | . | . | .
O=C(CCc1nc2ccccc2s1)OCC(=O)c1ccccc1 | . | . | . | . | . | .
COc1ccccc1-n1cnc2cc(NCc3ccco3)ccc21 | . | . | . | . | . | .
CCOC(=O)C1=C(C)OC(N)=C(C#N)C1c1cc2c(cc1[N+](=O)[O-])OCO2 (stereo unspecified) | . | . | . | . | . | .
Cc1ccc(C)c(N2CCN(C(=O)c3ccc(N4CCCC4=O)cc3)CC2)c1 | / | . | / | / | / | .
COc1ccc(-c2cc(C#N)nc(Cl)n2)cc1 | . | . | . | . | . | .
CCc1cc2c3c(c1)C1(C(=O)N3C(C)(C)C=C2C)C(C#N)=C(N)Oc2[nH]c(=O)[nH]c(=O)c21 (stereo unspecified) | . | . | . | . | . | .
O=C(O)C(Cc1ccccc1)N1C(=O)/C(=C/c2cccc3ccccc23)SC1=S (stereo unspecified) | 63 | . | . | . | . | /
Cc1noc(C)c1CSCC(=O)Nc1cc(S(=O)(=O)N2CCOCC2)ccc1OC(C)C | / | / | / | / | / | .
N#CC(c1nc2ccccc2nc1OCCO)S(=O)(=O)c1ccccc1 (stereo unspecified) | . | . | . | . | . | 23.5
